Screens: PubChem, The Scripps Research Institute Molecular Screening Center
IMP-1 inh = inhibitors of Pseudomonas aeruginosa IMP-1 metallo-beta-lactamase; purified IMP-1, nitrocefin hydrolysis, epi-absorbance fluorescence; inhibition, % at 5.6 µM; 0.45% of 290,000 active;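 active = inhibition above the mean plus 3 SD of all compounds in the same screening run, cut at about 4.5% in these data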;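 note: 0% = IMP-1 with DMSO and 100% = DMSO wells lacking enzyme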
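System – purified recombinant IMP-1 beta-lactamase · Input – IMP-1 dispensed at 0.2 nM · Timing – 15 min preincubation plus 25 min reaction at 25 °C · Signal – Epi-absorbance fluorescence, 480 nm excitation, 530 nm emission · Measure – percent IMP-1 inhibition derived from blank-referenced optical density · Controls – Enzyme-plus-DMSO low control, enzyme-free DMSO high control · Replication – singlicate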
FID counter = fluorescent intercalator displacement, NS3 helicase counter-screen | DNA fluorescent intercalator displacement, fluorescence | inhibition, % at 7.9 µM | 0.17% of 290,000 active; in the data active = inhibition above about 37%;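 note: 0% = vehicle and 100% = reference compound; higher means more ethidium bromide displaced from hairpin DNA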
VIM-2 inhibitor = inhibitors of Pseudomonas aeruginosa VIM-2 metallo-beta-lactamase | 0.89% of 290,000 active | inhibition, % at 5.6 µM | purified VIM-2, nitrocefin hydrolysis, epi-absorbance fluorescence | AID 1527;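 active = inhibition above the mean of all tested compounds plus 3 SD, cutoff set per screening run, cut at about 7.5% in these data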;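 note: red hydrolysis product quenches plate fluorescence so inhibitors raise well fluorescence; 0% = enzyme with DMSO and 100% = DMSO without enzyme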
HCV NS3 hel inh = HCV NS3 helicase inhibition; 0.56% of 290,000 active; AID 1800; inhibition, % at 10.9 µM; NS3 helicase DNA unwinding, Cy5 molecular beacon fluorescence;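 active = inhibition above the mean of all tested compounds plus 3 SD, set per campaign, cut at about 35% in these data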;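 note: 0% = DMSO wells and 100% = thioflavine S control wells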
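Test system: hepatitis C virus NS3 helicase domain fragment enzyme. Also added: annealed dual-labelled DNA beacon duplex, ATP-started. Timing: 60 min unwinding reaction at 25 °C after ATP addition. Technique: Cy5 fluorescence. Measure: % inhibition of unwinding.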
* = called active by the depositor. An excerpt weighted towards active compounds, which were near 1.9% of everything screened.

SMILES	IMP-1 inh	FID counter	VIM-2 inhibitor	HCV NS3 hel inh
COc1ccc(S(=O)(=O)c2nnn(-c3ccccc3Cl)c2N)cc1	0	-6	1	-6
Cc1cc(Oc2ccccc2)nc(SCC(=O)Nc2ccc(Cl)cc2Cl)n1	46*	3	-5	-13
Cc1ccc(S(=O)(=O)c2nc(S(=O)(=O)c3ccc(C)cc3)c(N3CCN(CCO)CC3)s2)cc1	-2	11	-1	-64
CC(CS(=O)(=O)c1ccc2c(c1)NC(=O)CS2)C(=O)NCc1ccccc1Cl (configuration not stated)	9.2*	-33	-3	3
CCCCCn1c(N)c(-c2nc3ccccc3s2)c2c([N+](=O)[O-])nn(C)c(=O)c21	6.9*	5	0	9
C=CC[N+](C)(C)CCN1C(=O)C2C(c3ccccc3)C=CC(c3ccccc3)C2C1=O (configuration not stated)	3	24	2	-10
COc1ccc(CCNc2nc(C)nc3c2nnn3Cc2ccccc2)cc1OC	-2	-28	-1	2
Cc1ccc(CSc2ncnc3c2cnn3Cc2ccccc2)cc1C	0	-1	-2	-2
CCN(CC)c1ccc(/C=C/C(=O)C2C(=O)C=C(C)OC2=O)cc1 (configuration not stated)	7.4*	-12	7	21
COc1ccc(N(C(=O)CNC(=O)c2ccco2)C(C(=O)NCC2CCCO2)c2ccc(OC)c(OC)c2)cc1 (configuration not stated)	-3	-38	-3	-13
Cc1csc2ncnc(N3CCN(C(=O)Nc4ccc(OC(F)(F)F)cc4)CC3)c12	-2	-29	-4	10
CCOc1ccc([N+](=O)[O-])cc1CNC1CCCCCCC1	39*	21	1	-2
CCOC(=O)CNS(=O)(=O)c1cc(-c2n[nH]c(=O)c3ccccc23)ccc1C	-1	-16	2	-1
Cc1ccc(O)c(Nc2c3ccccc3nc3ccccc23)c1	-3	5	9.2*	-25
CCn1c(=NC(=O)CN2C(=O)CCC2=O)sc2c(OC)ccc(OC)c21	4.6*	1	0	1
CCCCN1CC(O)=C(c2nc(-c3ccc(Cl)cc3)cs2)C1=N	-4	-1	-3	-3
CCOC(=O)c1cnc2c(OC)cccc2c1NCc1cccnc1	-5	16	11*	0
Cn1c(C(=O)NC2CC2)cc2c(=O)n(C)c3ccccc3c21	0	-8	17*	-1
Cc1ccccc1CSCC(=O)NCc1ccco1	-2	-5	-1	2
c1ccc(Nc2nc(NCC3CCCO3)c3ccccc3n2)cc1 (configuration not stated)	-2	22	-2	-36
C[C@H]1COc2c(C3(N)CC3)c(F)cc3c(=O)c(C(=O)O)cn1c23	0	6	1	-7
COc1ccccc1NC(=O)NCc1ccc(C)n1C	2	2	11*	17
C=CCc1c(C)nc(SC)nc1Nc1ccc(C(=O)O)cc1	-3	-6	1	-1
CN1C(=O)[C@H]2[C@@H](/C=C/c3ccccc3)N3C(=O)CN(CC4CC4)C(=O)[C@@]3(C)[C@H]2C1=O	-3	-18	-4	8
O=C(NCc1ccccn1)Nc1cccc(Cl)c1Cl	-2	-3	0	7
SMILES	IMP-1 inh	FID counter	VIM-2 inhibitor	HCV NS3 hel inh
COc1ccccc1CC(NC(C)=O)C(=O)NC1CCN(S(=O)(=O)c2ccccc2)CC1 (configuration not stated)	1	-28	-2	8
CC(=O)c1ccc(NC(=O)c2cccc(N3C(=O)c4ccccc4C3=O)c2)cc1	7.7*	-22	0	-30
CCOC(=O)c1cnc2c(C)cccc2c1NCCCN1CCOCC1	-4	55*	2	35
COC(=O)CSc1nnc(-c2ccco2)n1-c1ccc(C)cc1	6.0*	-17	0	8
Cc1ccc2[nH]c(=O)c3cc(C(=O)N(CCCOC(C)C)Cc4ccco4)sc3c2c1	-3	-12	8.1*	4
CCC(c1nnc(SCC(=O)Nc2ccc(C(C)=O)cc2)n1C1CCCCC1)N(C)C (configuration not stated)	-3	-4	12*	-2
CCOc1cccc2sc(N(CCCN(C)C)C(=O)c3ccc(S(=O)(=O)N(CC)Cc4ccccc4)cc3)nc12	0	37*	-1	-42
C[N+](C)(C)c1ccc(/C=N/Nc2nc(Cl)c(C#N)c(Cl)c2Cl)cc1	1	13	10*	7
Cc1nc2c(ccc3nc(NC(=O)C4CC4)sc32)s1	-2	-8	8.6*	5
Cc1cc(=O)oc(C)c1C(=O)OCC(=O)c1ccc(Cl)c(Cl)c1	5.3*	2	1	8
CCOc1ccc(CCNC(=O)C2CC=CCC2C(=O)OC(C)C)cc1OCC (configuration not stated)	-3	-38	-1	6
COc1ccccc1-c1n[nH]c(=S)n1-c1ccccc1	-3	-9	8.9*	10
CC1(C)Cc2c(c(N3CCCCC3)[nH]c(=S)c2C#N)CS1	8.2*	-3	-5	29
CN1CCN(C(=O)CCCN2C(=O)/C(=C/c3cccc(Br)c3)SC2=S)CC1	2	0	12*	-76
FC(F)(F)c1cc(Cl)c2nnc(-c3cccnc3)n2c1	-3	-3	-2	2
c1ccc(CNc2ccccn2)cc1	-2	0	-3	4
Cn1c(SCC(=O)O)nc2ccccc2c1=O	0	2	11*	-2
CC1=CC(=O)c2c(O)ccc(O)c2C1=O	5.3*	6	3	26
COc1cccc(CN2CCC(n3nccc3NC(=O)CCCc3ccccc3)CC2)c1	0	20	-1	-22
CCOC(=O)CN(C(=O)COc1ccc2c(C)cc(=O)oc2c1)c1ccc(OCC)cc1	0	-7	0	-7
CCC(C)[C@@H](N)C(=O)N/N=C/c1ccc2ncccc2c1 (some centres not stated)	1	6	7.8*	1
COc1ccc(C2=NS(=O)(=O)N(C)C(C(=O)Nc3ccc4c(c3)OCO4)=C2)cc1OC	-4	-14	-1	2
CCN(CC)CCNc1ccnc2cc(Cl)ccc12	-3	48*	-3	18
Cc1ccc(SCC(=O)Nc2ccc(N3CCN(C)CC3)c(F)c2)c(C)c1	2	39*	2	-72
Cc1ccc(C2/C(=C(/O)c3cnn(-c4ccccc4)c3C)C(=O)C(=O)N2CCN2CCOCC2)o1 (configuration not stated)	-1	-28	-2	0
CCCc1ccccc1OCCNS(=O)(=O)c1cc2c(cc1C)OCC(=O)N2	-6	-28	-2	4
CCOc1cccc2sc(N(CCCN(C)C)C(=O)c3ccc(C(=O)c4ccccc4)cc3)nc12	-3	28	-2	-41
O=C(NN1C(=O)/C(=C/c2ccc(O)c([N+](=O)[O-])c2)SC1=S)c1ccccc1Cl	6.0*	2	-1	16
